Assay results from ChEMBL document CHEMBL4673212, “Investigation of synergistic antimicrobial effects of the drug combinations of meropenem and 1,2-benzisoselenazol-3(2H)-one derivatives on carbapenem-resistant Enterobacteriaceae producing NDM-1” (Eur J Med Chem, 2018).

How the values were obtained:
Assay type in all cases: functional
[1] = system: Enterobacter cloacae; assay: Growth inhibition of carbapenem-resistant Enterobacter cloacae isolate 19 harboring CTX-M-14 and KPC-2 by CLSI protocol based assay
[2] = system: Escherichia coli; assay: Growth inhibition of carbapenem-resistant Escherichia coli isolate 45 by CLSI protocol based assay
[3] = system: Morganella morganii; assay: Potentiation of meropenem-induced antibacterial activity against carbapenem-resistant Morganella morganii isolate 26 assessed as meropenem MIC by CLSI protocol based assay (reference value: 64 ug/ml)
[4] = system: Enterobacter cloacae; assay: Potentiation of meropenem-induced antibacterial activity against carbapenem-resistant Enterobacter cloacae isolate 08 harboring CTX-M-14, TEM-1 and SHV-12 assessed as meropenem MIC by CLSI protocol based assay (reference value: 32 ug/ml)
[5] = system: Enterobacter cloacae; assay: Growth inhibition of carbapenem-resistant Enterobacter cloacae isolate 07 harboring CTX-M-14, TEM-1 and SHV-12 by CLSI protocol based assay
[6] = system: Klebsiella oxytoca; assay: Growth inhibition of carbapenem-resistant Klebsiella oxytoca isolate 03 harboring SHV-12 by CLSI protocol based assay
[7] = system: Enterobacter cloacae; assay: Synergistic antibacterial activity against carbapenem-resistant Enterobacter cloacae isolate 08 harboring CTX-M-14, TEM-1 and SHV-12 assessed as fractional inhibitory concentration index in presence of meropenem by CLSI protocol based assay
Procedure, shortened: (§1)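 FIC index from MICs of compound alone, meropenem alone, and the 1:1 (mass) compound–meropenem combination, read by eye after overnight incubation in a CLSI-based assay. FIC index = MICcombo/MICcpd + MICcombo/MICMem. FIC index ≤0.5 counted as synergy. At least triplicate assays. Clinical NDM-1 isolates for 17-39; E. coli TG1 carrying the IncX3 blaNDM-1 plasmid for 15.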

[8] = system: Citrobacter freundii; assay: Growth inhibition of carbapenem-resistant Citrobacter freundii isolate 05 harboring SHV-12 by CLSI protocol based assay
[9] = system: Enterobacter cloacae; assay: Potentiation of meropenem-induced antibacterial activity against carbapenem-resistant Enterobacter cloacae isolate 10 harboring CTX-M-14, TEM-1 and SHV-12 assessed as meropenem MIC by CLSI protocol based assay (reference value: 64 ug/ml)
[10] = system: Enterobacter cloacae; assay: Synergistic antibacterial activity against carbapenem-resistant Enterobacter cloacae isolate 27 harboring CTX-M-3, CTX-M-14, TEM-1 and SHV-12 assessed as fractional inhibitory concentration index in presence of meropenem by CLSI protocol based assay; procedure, shortened: as §1
[11] = system: Enterobacter cloacae; assay: Growth inhibition of carbapenem-resistant Enterobacter cloacae isolate 10 harboring CTX-M-14, TEM-1 and SHV-12 by CLSI protocol based assay
[12] = system: Citrobacter freundii; assay: Synergistic antibacterial activity against carbapenem-resistant Citrobacter freundii isolate 43 assessed as fractional inhibitory concentration index in presence of meropenem by CLSI protocol based assay; procedure, shortened: as §1
[13] = system: Enterobacter cloacae; assay: Growth inhibition of carbapenem-resistant Enterobacter cloacae isolate 09 harboring CTX-M-3, CTX-M-14, TEM-1 and SHV-12 by CLSI protocol based assay
[14] = system: Citrobacter freundii; assay: Growth inhibition of carbapenem-resistant Citrobacter freundii isolate 17 harboring SHV-12 by CLSI protocol based assay
[15] = system: Enterobacter cloacae; assay: Growth inhibition of carbapenem-resistant Enterobacter cloacae isolate 28 harboring TEM-1 and SHV-12 by CLSI protocol based assay
[16] = system: Citrobacter freundii; assay: Potentiation of meropenem-induced antibacterial activity against carbapenem-resistant Citrobacter freundii isolate 43 assessed as meropenem MIC by CLSI protocol based assay (Rvb >= 128 ug/ml)
[17] = system: Escherichia coli; assay: Synergistic antibacterial activity against carbapenem-resistant Escherichia coli isolate 06 harboring CTX-M-14, CTX-M-3 and SHV-12 assessed as fractional inhibitory concentration index in presence of meropenem by CLSI protocol based assay; procedure, shortened: as §1
[18] = system: Citrobacter freundii; assay: Growth inhibition of carbapenem-resistant Citrobacter freundii isolate 43 by CLSI protocol based assay
[19] = system: Escherichia coli; assay: Potentiation of meropenem-induced antibacterial activity against carbapenem-resistant Escherichia coli isolate 45 assessed as meropenem MIC by CLSI protocol based assay (Rvb >= 128 ug/ml)
[20] = system: Enterobacter cloacae; assay: Potentiation of meropenem-induced antibacterial activity against carbapenem-resistant Enterobacter cloacae isolate 19 harboring CTX-M-14 and KPC-2 assessed as meropenem MIC by CLSI protocol based assay (Rvb >= 128 ug/ml)
[21] = system: Enterobacter cloacae; assay: Synergistic antibacterial activity against carbapenem-resistant Enterobacter cloacae isolate 07 harboring CTX-M-14, TEM-1 and SHV-12 assessed as fractional inhibitory concentration index in presence of meropenem by CLSI protocol based assay; procedure, shortened: as §1
[22] = system: Citrobacter freundii; assay: Synergistic antibacterial activity against carbapenem-resistant Citrobacter freundii isolate 05 harboring SHV-12 assessed as fractional inhibitory concentration index in presence of meropenem by CLSI protocol based assay; procedure, shortened: as §1
[23] = system: Klebsiella oxytoca; assay: Potentiation of meropenem-induced antibacterial activity against carbapenem-resistant Klebsiella oxytoca isolate 16 harboring SHV-12 assessed as meropenem MIC by CLSI protocol based assay (Rvb >= 128 ug/ml)
[24] = system: Enterobacter cloacae; assay: Potentiation of meropenem-induced antibacterial activity against carbapenem-resistant Enterobacter cloacae isolate 22 harboring CTX-M-14, TEM-1 and SHV-12 assessed as meropenem MIC by CLSI protocol based assay (Rvb >= 128 ug/ml)
[25] = system: Klebsiella pneumoniae; assay: Growth inhibition of carbapenem-resistant Klebsiella pneumoniae isolate 14 harboring CTX-M-14, KPC-2 and SHV-12 by CLSI protocol based assay
[26] = system: Enterobacter cloacae; assay: Synergistic antibacterial activity against carbapenem-resistant Enterobacter cloacae isolate 09 harboring CTX-M-3, CTX-M-14, TEM-1 and SHV-12 assessed as fractional inhibitory concentration index in presence of meropenem by CLSI protocol based assay; procedure, shortened: as §1
[27] = system: Enterobacter cloacae; assay: Growth inhibition of carbapenem-resistant Enterobacter cloacae isolate 22 harboring CTX-M-14, TEM-1 and SHV-12 by CLSI protocol based assay
[28] = system: Escherichia coli; assay: Synergistic antibacterial activity against Escherichia coli TG1 transformed with IncX3 plasmid expressing blaNDM-1 assessed as ratio of negative logarithm of fractional inhibitory concentration index to non-hydrogen atom in presence of meropenem incubated for overnight by CLSI protocol based assay; details: time 12 hrs
Procedure, shortened: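 In E. coli TG1 carrying the IncX3 blaNDM-1 plasmid, the FIC index was taken from overnight CLSI-based MICs of compound, meropenem and their 1:1 mass mixture, read by eye. Synergistic efficiency = −ln(FIC index) divided by the number of non-hydrogen atoms. At least triplicate assays.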

[29] = system: Enterobacter cloacae; assay: Synergistic antibacterial activity against carbapenem-resistant Enterobacter cloacae isolate 18 harboring IMP-4 and TEM-1 assessed as fractional inhibitory concentration index in presence of meropenem by CLSI protocol based assay
[30] = system: Klebsiella oxytoca; assay: Potentiation of meropenem-induced antibacterial activity against carbapenem-resistant Klebsiella oxytoca isolate 03 harboring SHV-12 assessed as meropenem MIC by CLSI protocol based assay (Rvb >= 128 ug/ml)
[31] = system: Escherichia coli; assay: Potentiation of meropenem-induced antibacterial activity against Escherichia coli TG1 transformed with IncX3 plasmid expressing blaNDM-1 assessed as bacterial growth inhibition by measuring meropenem MIC incubated for overnight by CLSI protocol based assay; details: time 12 hrs
[32] = system: Klebsiella pneumoniae; assay: Growth inhibition of carbapenem-resistant Klebsiella pneumoniae isolate 04 harboring CTX-M-14, VIM-1, TEM-1 and SHV-12 by CLSI protocol based assay

O=c1c2ccccc2[se]n1-c1ccccc1 [EBSELEN]
MIC [1]: ≥ 128 µg/mL | MIC [2]: ≥ 128 µg/mL | MIC [3]: 64 µg/mL | MIC [4]: 32 µg/mL | MIC [5]: ≥ 128 µg/mL | MIC [6]: ≥ 128 µg/mL | fractional inhibitory concentration index (FICI) [7]: 1.25 | MIC [8]: ≥ 128 µg/mL | MIC [9]: 64 µg/mL | fractional inhibitory concentration index (FICI) [10]: 2.5 | MIC [11]: ≥ 128 µg/mL | fractional inhibitory concentration index (FICI) [12]: 0.5 | MIC [13]: ≥ 128 µg/mL | MIC [14]: ≥ 128 µg/mL | MIC [15]: ≥ 128 µg/mL | MIC [16]: 32 µg/mL | fractional inhibitory concentration index (FICI) [17]: 1 | MIC [18]: ≥ 128 µg/mL | MIC [19]: 16 µg/mL | MIC [20]: ≥ 128 µg/mL | fractional inhibitory concentration index (FICI) [21]: 0.38 | fractional inhibitory concentration index (FICI) [22]: 0.25 | MIC [23]: 32 µg/mL | MIC [24]: ≥ 128 µg/mL | MIC [25]: ≥ 128 µg/mL | fractional inhibitory concentration index (FICI) [26]: 2 | MIC [27]: ≥ 128 µg/mL | Ratio [28]: 0.043 | fractional inhibitory concentration index (FICI) [29]: 2.5 | MIC [30]: 32 µg/mL | MIC [31]: 16 µg/mL | MIC [32]: ≥ 128 µg/mL

CC(C)(C)OC(=O)NCCn1[se]c2ccccc2c1=O
MIC [1]: ≥ 128 µg/mL | MIC [2]: ≥ 128 µg/mL | MIC [3]: 2 µg/mL | MIC [4]: 4 µg/mL | MIC [5]: ≥ 128 µg/mL | MIC [6]: ≥ 128 µg/mL | fractional inhibitory concentration index (FICI) [7]: 0.16 | MIC [8]: ≥ 128 µg/mL | MIC [9]: 8 µg/mL | fractional inhibitory concentration index (FICI) [10]: 0.16 | MIC [11]: ≥ 128 µg/mL | fractional inhibitory concentration index (FICI) [12]: 0.25 | MIC [13]: ≥ 128 µg/mL | MIC [14]: ≥ 128 µg/mL | MIC [15]: ≥ 128 µg/mL | MIC [16]: 16 µg/mL | fractional inhibitory concentration index (FICI) [17]: 0.13 | MIC [18]: ≥ 128 µg/mL | MIC [19]: 4 µg/mL | MIC [20]: 16 µg/mL | fractional inhibitory concentration index (FICI) [21]: 0.19 | fractional inhibitory concentration index (FICI) [22]: 0.13 | MIC [23]: 8 µg/mL | MIC [24]: 16 µg/mL | MIC [25]: ≥ 128 µg/mL | fractional inhibitory concentration index (FICI) [26]: 0.13 | MIC [27]: ≥ 128 µg/mL | Ratio [28]: 0.153 | fractional inhibitory concentration index (FICI) [29]: 0.63 | MIC [30]: 8 µg/mL | MIC [31]: 2 µg/mL | MIC [32]: ≥ 128 µg/mL
